From ChEMBL document CHEMBL3739412, “Addressing cytotoxicity of 1,4-biphenyl amide derivatives: Discovery of new potent and selective 17β-hydroxysteroid dehydrogenase type 2 inhibitors” (Bioorg Med Chem Lett, 2016)
The source made the active and inactive calls. No cut-off for these calls is given here.

Assays:
[1] = biological target: T1, 17-beta-hydroxysteroid dehydrogenase type 2 (Homo sapiens) (UniProt P37059); assay: Inhibition of 17beta-HSD2 in human placental microsomal fraction using E2/NAD+ as substrate/cofactor at 1 uM after 20 mins by HPLC analysis; details: Placenta
T1 sequence (whole entry): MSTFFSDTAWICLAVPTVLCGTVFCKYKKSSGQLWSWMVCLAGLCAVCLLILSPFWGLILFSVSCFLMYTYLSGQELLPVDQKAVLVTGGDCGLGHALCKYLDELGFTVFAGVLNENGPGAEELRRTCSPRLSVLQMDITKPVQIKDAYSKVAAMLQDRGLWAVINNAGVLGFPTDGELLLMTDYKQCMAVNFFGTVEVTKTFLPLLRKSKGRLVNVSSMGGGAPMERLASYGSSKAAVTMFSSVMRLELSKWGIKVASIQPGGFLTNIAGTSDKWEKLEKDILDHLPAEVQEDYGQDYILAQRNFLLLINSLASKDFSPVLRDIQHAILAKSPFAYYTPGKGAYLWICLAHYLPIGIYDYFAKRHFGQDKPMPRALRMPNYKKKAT
Outline: (§1)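 Enzyme source is human placenta, microsomal fraction. Substrate is estradiol (E2) at 500 nM, with NAD+ as cofactor. Values are the mean of at least two determinations, with standard deviation below 20%.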

[2] = biological target: T2, 17-beta-hydroxysteroid dehydrogenase type 1 (Homo sapiens) (UniProt P14061); assay: Inhibition of 17beta-HSD1 in human placental cytosolic fraction using E1/NADH as substrate/cofactor at 1 uM after 10 mins by HPLC analysis
T2 sequence (whole entry): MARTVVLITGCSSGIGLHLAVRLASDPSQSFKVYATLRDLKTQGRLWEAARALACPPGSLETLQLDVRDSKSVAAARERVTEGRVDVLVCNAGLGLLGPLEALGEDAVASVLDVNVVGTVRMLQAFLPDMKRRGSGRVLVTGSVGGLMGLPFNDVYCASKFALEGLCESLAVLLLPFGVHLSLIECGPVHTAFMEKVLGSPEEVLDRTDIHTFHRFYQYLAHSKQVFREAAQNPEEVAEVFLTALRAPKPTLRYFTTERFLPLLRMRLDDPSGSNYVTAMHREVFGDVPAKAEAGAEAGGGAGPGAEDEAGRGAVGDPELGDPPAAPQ
Outline: (§2)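 Enzyme source is human placenta, cytosolic fraction. Substrate is estrone (E1) at 500 nM, with NADH as cofactor. Values are the mean of at least two determinations, with standard deviation below 20%.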

[3] = biological target: T3, 17-beta-hydroxysteroid dehydrogenase type 2 (Homo sapiens, UniProt P37059); assay: Inhibition of 17beta-HSD2 in human placental microsomal fraction using E2/NAD+ as substrate/cofactor after 20 mins by HPLC analysis; parameters: species or system Placenta; outline: as §1
T3 sequence (P37059 whole entry): T1 sequence (whole entry)

[4] = biological target: T4, 17-beta-hydroxysteroid dehydrogenase type 1 (Homo sapiens, UniProt P14061); assay: Inhibition of 17beta-HSD1 in human placental cytosolic fraction using E1/NADH as substrate/cofactor after 10 mins by HPLC analysis; outline: as §2
T4 sequence (P14061 whole entry): T2 sequence (whole entry)

Homo sapiens = species on record: Homo sapiens; assay: Selectivity ratio of IC50 for 17beta-HSD1 in human placental cytosolic fraction to IC50 for 17beta-HSD2 in human placental microsomal fraction
[5] = Cytotoxicity against HEK293 cells assessed as cell viability after 66 hrs by MTT assay; format: cell-based; details: human, read-out: LD50
[6] = Half life in human liver S9 fraction at 1 uM after 5 to 60 mins by LC-MS/MS analysis; format: ADME, subcellular
[7] = Cytotoxicity against HEK293 cells assessed as cell viability at 6.25 uM after 66 hrs by MTT assay; format: cell-based; details: human, read-out: Activity

Row | Compound | inhibition [1] | inhibition [2] | further results
1 | Cc1cccc(Oc2ccc(C(=O)N(C)c3cccc(C)c3)cc2)c1 | – | – | IC50 [3]: 0.3 µM; IC50 ([4]; read-out: IC50): 16.1 µM; Ratio IC50 (Homo sapiens): 54; CC50 at 66 h [5]: 25 µM
2 | COc1ccc(Oc2ccc(C(=O)N(C)c3cccc(OC)c3)cc2)cc1 | – | – | IC50 [3]: 0.31 µM; IC50 ([4]; read-out: IC50): 9.6 µM; Ratio IC50 (Homo sapiens): 31; CC50 at 66 h [5]: 25 µM
3 | Cc1ccc(Oc2ccc(C(=O)N(C)c3cccc(C)c3)cc2)cc1 | – | – | IC50 [3]: 0.16 µM; IC50 ([4]; read-out: IC50): 26.3 µM; Ratio IC50 (Homo sapiens): 168; CC50 at 66 h [5]: 25 µM
4 | Cc1cccc(N(C)C(=O)c2ccc(Oc3ccccc3)cc2)c1 | 59% | inactive | IC50 [4]: Not Active
5 | COc1cccc(N(C)C(=O)c2ccc(Oc3ccc([N+](=O)[O-])cc3)cc2)c1 | 43% | inactive | IC50 [4]: Not Active
6 | COc1cccc(N(C)C(=O)c2ccc(-c3ccc(C)c(C)c3)cc2)c1 | 75% | – | Ratio IC50 (Homo sapiens): 44; half-life at 1 µM [6]: 1.78 h; CC50 at 66 h [5]: < 6.25 µM; viability at 66 h, 6.25 µM [7]: 34%
7 | COc1cccc(N(C)C(=O)c2ccc(Oc3ccc(Cl)cc3)cc2)c1 | 51% | 13% | –
8 | Cc1cccc(N(C)C(=O)c2ccc(Oc3ccccc3C)cc2)c1 | 55% | inactive | IC50 [4]: Not Active
9 | CN(C(=O)c1ccc(Oc2ccc(O)cc2)cc1)c1cccc(O)c1 | 43% | inactive | IC50 [4]: Not Active
10 | COc1cccc(N(C)C(=O)C2CCC(c3ccc(Cl)cc3)CC2)c1 (stereo unspecified) | – | – | IC50 [3]: 0.29 µM; IC50 ([4]; read-out: IC50): 60.1 µM; Ratio IC50 (Homo sapiens): 209; CC50 at 66 h [5]: > 12.5 µM

Continued, in another order:

Row | inhibition [1] | inhibition [2] | Compound | further results
11 | 16% | inactive | COc1cccc(S(=O)(=O)N2CCN(c3cccc(C)c3)CC2)c1 | –
12 | 27% | inactive | O=C(c1cccc(O)c1)N1CCN(c2ccccc2)CC1 | –
13 | 48% | inactive | O=S(=O)(c1cccc(O)c1)N1CCN(c2ccc(F)c(O)c2)CC1 | –
14 | 16% | inactive | Cc1cccc(N2CCN(C(=O)c3cccc(O)c3)CC2)c1 | –
15 | inactive | inactive | COc1cccc(C(=O)N2CCN(c3cccc(OC)c3)CC2)c1 | –
16 | inactive | inactive | COc1cccc(C(=O)N2CCN(c3cccc(C)c3)CC2)c1 | –
17 | 16% | inactive | COc1cccc(C(=O)N2CCN(c3ccc(C)cc3)CC2)c1 | –
18 | inactive | inactive | Cc1ccc(N2CCN(C(=O)c3cccc(O)c3)CC2)cc1 | –
19 | inactive | inactive | COc1cccc(N2CCN(S(=O)(=O)c3cccc(OC)c3)CC2)c1 | –
20 | 14% | inactive | COc1cccc(C(=O)N2CCN(c3ccccc3)CC2)c1 | –
21 | 27% | inactive | Cc1cccc(N2CCN(S(=O)(=O)c3cccc(O)c3)CC2)c1 | –
22 | 25% | inactive | O=S(=O)(c1cccc(O)c1)N1CCN(c2cccc(O)c2)CC1 | –
23 | 15% | inactive | COc1cccc(S(=O)(=O)N2CCN(c3ccc(F)c(OC)c3)CC2)c1 | –
